# Screening data as filed in PubChem BioAssay.
# Rows were chosen to be rich in hits. Some 4.9% of all compounds tested hit in one or more screens of this group.
# STAT1 blocker: STAT1 signaling inhibitors, primary screen, cell-based, HTS, luciferase reporter | inhibition, % at 5.5 µM | AID 920, 2007 | 200,000 tested, 0.35% active | NIH 3T3 STAT1-luciferase reporter, IFN-gamma, luminescence;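 active means inhibition above a set limit, the mean inhibition across all tested compounds plus 3 SD, cut at about 34% in these data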;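 further: 0% = IFN-gamma with DMSO and 100% = IFN-gamma with 300 µM nifuroxazide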
# STAT3 activator: IL-6 driven STAT3 reporter potentiators, primary screen, U3A cells, luciferase, luminescence, MLSCN library | IL-6 STAT3-luciferase reporter; 100% = signal with IL-6 EC80 alone | activation (% of control), % at 5.6 µM | 190,000 tested, 0.91% active;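 active means activation above the screen-wide mean of compound activation plus 3 SD, cut at about 130% in these data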;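 further: 0% = background luminescence of wells with medium and substrate only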
#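 Test system: Human STAT1-deficient U3A cells with stable STAT3-luciferase reporter | Also added: Interleukin-6, 33 ng/mL | Timing: Compound pre-incubation 1 h before IL-6, then 6 h stimulation at 37 °C | Technique: Luciferase reporter luminescence | Read-out: Percent of IL-6-only median luminescence | Benchmarks: IL-6-only wells as 100% reference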
# STAT1 act: STAT1 signaling activators, primary screen, cell-based, HTS, luciferase reporter; NIH 3T3 STAT1-luciferase reporter, IFN-gamma, luminescence; 100% = IFN-gamma alone, no compound; activation (% of control), % at 5.5 µM; 200,000 tested, 2.6% active; AID 932, 2007;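 active means activation above the screen-wide mean activation plus 3 SD, cut at about 130% in these data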;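 further: raw ratio to IFN-gamma control signal so 100% means no change and 0% no light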
# STAT3 blocker: IL-6 driven STAT3 reporter inhibitors, primary screen, U3A cells, luciferase, luminescence, MLSCN library; IL-6 STAT3-luciferase reporter; host cell line lacks STAT1; inhibition, % at 5.5 µM; 190,000 tested, 0.89% active; AID 862, 2007;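 active means inhibition above the mean inhibition across all screened compounds plus 3 SD, cut at about 44% in these data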;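 further: 0% = DMSO only wells and 100% = 100 µM nifuroxazide control wells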
# NF-kB neuron act: activators of NF-kB expression in neurons, primary screen, cell-based, HTS; 190,000 tested, 1.6% active; fold change at 12.5 µM; AID 1239, 2008; human neuronal cells, NF-kB reporter expression; hits give high values; in the data active means fold change above about 3.3
# APP 5'UTR act: activators of APP 5'UTR luciferase reporter, primary screen, SH-SY5Y cells; SH-SY5Y APP 5'UTR luciferase reporter, luminescence; zero percent = DMSO vehicle wells; activation, % at 2 µM; 190,000 tested, 1% active;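 active means activation above a set limit, based on mean plus 3 SD of controls, cut at about 140% in these data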
# * hit, by the source's call; . = no result given.
SMILES,STAT1 blocker,STAT3 activator,STAT1 act,STAT3 blocker,NF-kB neuron act,APP 5'UTR act
Cc1nc(-c2ccc(Cl)cc2)sc1C(=O)O,-43,113,138*,-14,2.2,46
CC1CCc2c(nc3sc4c(c3c2N)CCCC4)C1 (configuration not stated),-37,110,135*,-14,1.8,65
O=C(/C=C/c1ccco1)N1CCCC(c2ccccc2)C1 (configuration not stated),-12,97,109,6,1.8,17
Cc1ccc(Nc2nc(-c3sc(NC(=O)c4ccco4)nc3C)cs2)cc1,-11,135*,110,-34,0.91,3
Fc1ccccc1CSc1nnc(-c2ccccc2)o1,-49,103,145*,1,5*,139*
Cc1cc2nc(C3CCN(C(=S)NCCCOC(C)C)CC3)[nH]c2cc1C,2,101,97,4,0.8,-9
Cc1ccccc1NC(=O)c1ccc(CN2CCC(Cc3ccccc3)CC2)cc1,-5,66,105,50*,1.1,11
N#CC(c1ccc(Cl)cc1)c1ccc2c(C(F)(F)F)cc(C(F)(F)F)nc2n1 (configuration not stated),75*,29,31,87*,1.3,4
CCOC(=O)c1sc(NC(=O)c2ccc(CC)s2)nc1C,-29,99,126,5,2.3,29
Cc1cc(-c2ccc(N3CCOCC3)cc2)nc2ccccc12,-33,112,130*,-15,2.9,90
O=C1Nc2ccccc2C1(O)c1ccccc1 (configuration not stated),1,99,98,7,0.92,-12
O=C(NCCc1ccc(F)cc1)Nc1ccc2c(c1)OCO2,-38,106,134*,6,2.2,48
CCC(CC)c1nnc(NC(=O)c2ccc3ccccc3n2)s1,-57,152*,152*,-60,4.9*,95
CCOc1ccc(C(=O)Nc2cccc(C(=O)O)c2C)cc1Cl,51*,39,54,75*,3.5*,44
O=C1CCC([N+](=O)[O-])C(c2ccc3c(c2)OCO3)N1 (configuration not stated),-1,107,99,-4,1.2,8
O=C(O)CCCNc1ccc(S(=O)(=O)N2CCCCC2)cc1,7,95,94,12,.,10
COc1ccc(/C(C)=N/NC(=O)C2CC2)cc1,-6,103,104,1,1.2,10
O=C(CCCc1ccccc1)Nc1cccnc1Cl,-10,99,108,11,1.2,19
CC(=O)N1CCN(Cc2nc3cc(NC(=O)COc4ccccc4)ccc3n2C)CC1,-6,96,104,15,0.98,-4
Fc1cccc(Cl)c1Cc1noc(/C=C/c2ccccc2)n1,-23,99,121,12,1.6,48
CC(C)c1ccc(CCNC(=O)c2ccc([N+](=O)[O-])cc2)cc1,2,101,98,5,0.97,11
O=C(CCCOc1ccccc1)Nc1ccc(S(=O)(=O)Nc2ccccn2)cc1,-3,107,102,-2,1,-15
Cc1c(N(C(=O)Cc2cccs2)C2(C(=O)NC3CCCC3)CCCCC2)c(=O)n(-c2ccccc2)n1C,2,100,97,12,4.1*,9
Cn1cc(CCC(=O)N2CCCC(CCC(=O)NCc3ccc(F)c(F)c3)C2)cn1 (configuration not stated),-4,103,102,2,1.7,6
COc1ccc(N2CCN(C(=O)c3ccc4nc(N5CCCCC5)sc4c3)CC2)cc1,-7,114,107,-17,1.6,1
SMILES,STAT1 blocker,STAT3 activator,STAT1 act,STAT3 blocker,NF-kB neuron act,APP 5'UTR act
Cc1noc(N)c1C(=O)Nc1ccc(C(C)(C)C)cc1,-47,99,143*,6,4*,75
COC(=O)c1ccc2nc(-c3ccc(S(C)(=O)=O)cc3)cn2c1,-39,108,139*,-4,2,27
CCOC(=O)c1ccc(NC(=O)Nc2ccccn2)cc1,-57,87,151*,25,2,87
Cc1csc(SCC(=O)NC(=O)C2CCCCC2)n1,-7,107,106,-6,1.3,139*
O=C1c2ccccc2C(=O)c2cc(S(=O)(=O)Nc3ccccc3)ccc21,1,101,99,-2,0.7,-2
COCC(C)NC(=O)c1cc(-c2cccc(OC)c2)on1 (configuration not stated),-37,89,134*,16,1.5,23
CCc1sc(C(=O)N2CCc3ccccc32)cc1C,-36,84,134*,23,8.3*,189*
CCOC(=O)CC(=O)CSc1ncnc2c1nnn2-c1ccc(OC)cc1,-6,94,104,16,0.78,10
N/C(=N\OC(=O)Cc1cccc2ccccc12)c1ccccn1,-25,107,123,-1,6.1*,109
Cc1nc(SCC2(C)CC2(Cl)Cl)n[nH]1 (configuration not stated),-4,102,102,8,1.2,6
C/C(=N\NC(=O)c1ccoc1C)c1cccnc1,-48,102,143*,-2,12*,152*
c1ccc(-c2noc(-c3cccc4ccccc34)n2)nc1,0,94,107,11,2.5,81
Cc1ccc(-c2csc(N/N=C/c3ccco3)n2)cc1,-17,80,116,26,2.9,25
CCCNc1ncnc2nc[nH]c12,-7,95,107,6,1.2,13
N#Cc1cc(Br)ccc1N=C1CCCN1c1ccccc1,5,114,96,-12,1,-12
COc1cc(C=O)ccc1OCc1cccc(Br)c1,-34,104,130*,-5,1.1,58
CCC(CO)Nc1ncnc2c1cnn2-c1ccc(OC)cc1 (configuration not stated),-52,102,147*,6,1.2,148*
Cc1c(NC(=S)NC(=O)c2sc3ccccc3c2Cl)cccc1C(=O)O,-22,80,121,25,3,186*
Cc1cccc(NC(=O)c2c(C)nn(-c3ccccc3)c2Cl)c1,-20,98,116,6,1.9,40
CC(C)n1cnc2cc(NCc3nc4ccccc4n3C)ccc21,-55,107,150*,-4,1.2,186*
COc1ccc(C(=O)/C=C/Nc2ccc(NC(C)=O)cc2)cc1OC,-12,89,111,19,0.99,-9
O=C(Nc1ccccc1NC(=O)c1csnn1)c1csnn1,1,101,98,4,1.1,21
O=C(c1cccc([N+](=O)[O-])c1)N1CCOCC1,2,93,98,7,1.3,15
